Results from ChEMBL document CHEMBL1145499, “Asiatic acid and corosolic acid enhance the susceptibility of Pseudomonas aeruginosa biofilms to tobramycin” (2007).

What was measured:
Format in all cases: functional
Pseudomonas aeruginosa [1] = experiment: Antibacterial activity against Pseudomonas aeruginosa PAO1 assessed as log reduction of bacterial count at 50 ug/ml by rotating disk reactor method
Pseudomonas aeruginosa [2] = experiment: Antibacterial activity against Pseudomonas aeruginosa PAO1 assessed as log reduction of bacterial count at 50 ug/ml by CDC biofilm reactor method
Summary of the method: (§1)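 CDC-type biofilm reactor with PAO1 on polystyrene coupons, grown 24 h batch then 24 h continuous flow. Medium was fed at 13 ml/min, giving ~27 min residence. Coupon treatments, inoculum, medium and analysis matched the rotating disk runs: sonication, plate counts, log10 CFU/cm2, and log reduction against untreated control.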

Pseudomonas aeruginosa [3] = experiment: Antibacterial activity against Pseudomonas aeruginosa PAO1
Pseudomonas aeruginosa [4] = experiment: Antibacterial activity against Pseudomonas aeruginosa PAO1 assessed as log reduction of bacterial count at 100 ug/ml by rotating disk reactor method
Summary of the method: (§2)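 Rotating disk reactor (~200 rpm, 180 ml, 60-min residence, ca. 26°C) with polystyrene coupons and P. aeruginosa PAO1 inoculated per ASTM E-2196-02. Biofilms were grown 24 h in batch, then 24 h under flow. Compound was added to ~100 µg/ml final (ethanol or DMSO vehicle) for 24 h in batch. Coupons then received 100 µg/ml tobramycin or PBS for 2 h at room temperature. LR = negative-control mean log10 CFU/cm2 minus treated mean, three coupons per set.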

Pseudomonas aeruginosa [5] = experiment: Antibacterial activity against Pseudomonas aeruginosa PAO1 assessed as log reduction of bacterial count at 10 ug/ml by rotating disk reactor method
Pseudomonas aeruginosa [6] = experiment: Antibacterial activity against Pseudomonas aeruginosa PAO1 assessed as log reduction of bacterial count by rotating disk reactor method; summary of the method: as §2
Pseudomonas aeruginosa [7] = experiment: Antibacterial activity against Pseudomonas aeruginosa PAO1 assessed as log reduction of bacterial count at 100 ug/ml by CDC biofilm reactor method; summary of the method: as §1

| MIC (Pseudomonas aeruginosa [3]) | SMILES | Activity (Pseudomonas aeruginosa [1]) | Activity (Pseudomonas aeruginosa [2]) | Activity (Pseudomonas aeruginosa [4]) | Activity (Pseudomonas aeruginosa [5]) | Activity (Pseudomonas aeruginosa [6]) | Activity (Pseudomonas aeruginosa [7]) |
| --- | --- | --- | --- | --- | --- | --- | --- |
| ≥ 128 µg/mL | C[C@H]1[C@H](C)CC[C@]2(C(=O)O)CC[C@]3(C)C(=CC[C@@H]4[C@@]5(C)C[C@@H](O)[C@H](O)[C@@](C)(CO)[C@@H]5CC[C@]43C)[C@H]12 [ASIATIC ACID] | 0.12 | 0.8 | 0.19 | 0.14 | – | – |
| ≥ 1 µg/mL | O=C(O)c1cn(C2CC2)c2cc(N3CCNCC3)c(F)cc2c1=O [CIPROFLOXACIN] | – | – | – | – | -0.29 | – |
| > 128 µg/mL | C[C@H]1[C@H](C)CC[C@]2(C(=O)O)CC[C@]3(C)C(=CC[C@@H]4[C@@]5(C)C[C@@H](O)[C@H](O)C(C)(C)[C@@H]5CC[C@]43C)[C@H]12 [COROSOLIC ACID] | -0.04 | – | 0.02 | – | – | 0.7 |
| – | NC[C@H]1O[C@H](O[C@H]2[C@H](O)[C@@H](O[C@H]3O[C@H](CO)[C@@H](O)[C@H](N)[C@H]3O)[C@H](N)C[C@@H]2N)[C@H](N)C[C@@H]1O [TOBRAMYCIN] | 0.78 | – | 1.36 | 1.51 | 0.4 | – |
